Experimental data published in ChEMBL document CHEMBL1131242, “6beta-Acetoxynortropane: a potent muscarinic agonist with apparent selectivity toward M2-receptors” (J Med Chem, 1998).
Where a chain is given by its changes, count along the chain named.

Tests used:
[1] = molecular target: T1, Muscarinic acetylcholine receptor M3 (Homo sapiens, UniProt P20309); assay: Inhibition of binding of [3H]quinuclidinyl benzilate to human Muscarinic acetylcholine receptor M3 in membranes of transfected CHO cells at 100 uM concentration; details: Membrane
Target sequence in this assay (P20309 whole entry, looked up): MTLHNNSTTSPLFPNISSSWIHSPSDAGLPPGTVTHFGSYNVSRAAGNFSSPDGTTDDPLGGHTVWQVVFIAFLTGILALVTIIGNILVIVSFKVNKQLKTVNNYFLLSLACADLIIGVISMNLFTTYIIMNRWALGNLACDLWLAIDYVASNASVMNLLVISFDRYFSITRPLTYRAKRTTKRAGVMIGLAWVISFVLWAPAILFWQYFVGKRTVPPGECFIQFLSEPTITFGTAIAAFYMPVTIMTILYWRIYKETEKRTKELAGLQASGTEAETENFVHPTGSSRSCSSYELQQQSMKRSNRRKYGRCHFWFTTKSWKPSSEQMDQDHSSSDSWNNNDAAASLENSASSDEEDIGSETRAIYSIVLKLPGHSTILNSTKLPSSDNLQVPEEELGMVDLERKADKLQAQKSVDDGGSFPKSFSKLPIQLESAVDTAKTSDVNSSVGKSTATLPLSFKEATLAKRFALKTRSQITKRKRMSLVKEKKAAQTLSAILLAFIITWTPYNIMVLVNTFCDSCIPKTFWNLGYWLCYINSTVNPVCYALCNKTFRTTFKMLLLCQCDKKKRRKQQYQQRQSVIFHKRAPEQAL

[2] = molecular target: T2, Muscarinic acetylcholine receptor M4 (Homo sapiens) (UniProt P08173); assay: Inhibition of binding of [3H]quinuclidinyl benzilate to muscarinic receptors in membranes of CHO cells transfected with Muscarinic acetylcholine receptor M4
T2 sequence (whole entry): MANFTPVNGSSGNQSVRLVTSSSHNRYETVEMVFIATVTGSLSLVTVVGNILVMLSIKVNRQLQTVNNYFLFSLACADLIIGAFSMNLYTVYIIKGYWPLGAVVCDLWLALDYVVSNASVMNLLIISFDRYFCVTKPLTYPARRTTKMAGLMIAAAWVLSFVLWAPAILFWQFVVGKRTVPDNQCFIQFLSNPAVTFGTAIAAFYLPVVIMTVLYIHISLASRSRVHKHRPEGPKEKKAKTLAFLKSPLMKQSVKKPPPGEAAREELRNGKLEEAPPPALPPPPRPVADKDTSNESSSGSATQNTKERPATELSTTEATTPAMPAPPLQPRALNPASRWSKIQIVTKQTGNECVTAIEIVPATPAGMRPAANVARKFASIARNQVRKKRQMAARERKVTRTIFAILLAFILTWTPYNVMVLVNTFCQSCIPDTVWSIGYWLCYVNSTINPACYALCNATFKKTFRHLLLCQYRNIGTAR

[3] = molecular target: Muscarinic acetylcholine receptor M4 (Homo sapiens) (UniProt P08173); assay: Inhibitory activity against [3H]-cyclic AMP accumulation in CHO transfected cells mediated by Muscarinic acetylcholine receptor M4
[4] = molecular target: Muscarinic acetylcholine receptor M4 (Homo sapiens) (UniProt P08173); assay: Inhibition of binding of [3H]quinuclidinyl benzilate to Muscarinic acetylcholine receptor M4 in membranes of transfected CHO cells
[5] = molecular target: T1, Muscarinic acetylcholine receptor M3; assay: Percentage inhibition of binding of [3H]quinuclidinyl benzilate to muscarinic receptors in membranes of CHO cells transfected with Muscarinic acetylcholine receptor M3
Target sequence in this assay (P20309 whole entry, looked up): as the sequence (P20309 whole entry, looked up) above

[6] = molecular target: T1, Muscarinic acetylcholine receptor M3; assay: Inhibitory activity against stimulation of [3H]inositol monophosphate accumulation in [3H]inositol-labelled CHO transfected cells mediated by Muscarinic acetylcholine receptor M3
Target sequence in this assay (P20309 whole entry, looked up): as the sequence (P20309 whole entry, looked up) above

[7] = molecular target: T3, Neuronal acetylcholine receptor; alpha4/beta2 (Rattus norvegicus, UniProt P09483+P12390); assay: Inhibition of binding of [3H]nicotine to Nicotinic acetylcholine receptor alpha4-beta2 in rat cerebral cortical membranes at 100 uM concentration; format: cell membranes, Membrane
Method in brief: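 [3H]nicotine (0.2 nM) binding to rat cortical membranes, with 200 µM diisopropyl fluorophosphate, 120 min at 0–4 °C, triplicate. Nonspecific binding with 1 µM nicotine. Percent inhibition at 100 µM test agent; mean ± SEM, n = 4.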

[8] = molecular target: T3, Neuronal acetylcholine receptor; alpha4/beta2; assay: The compound was evaluated for percentage inhibition of binding of [3H]- nicotine to Nicotinic acetylcholine receptor alpha4-beta2 in Rat Cerebral Cortical Membranes; format: protein-complex assay
Method in brief: (§1)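 Rat cerebral cortex membranes with 0.2 nM [3H]nicotine in HEPES binding buffer pH 7.4 containing 200 µM diisopropyl fluorophosphate. Incubation was 120 min at 0–4 °C, in triplicate. Nonspecific binding used 1 µM nicotine. Samples were filtered through polyethylenimine-soaked GF/B filters and counted.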

[9] = molecular target: T4, Muscarinic acetylcholine receptor M4 (Homo sapiens, UniProt P08173); assay: (§2) Inhibition of binding of [3H]quinuclidinyl benzilate to muscarinic receptors in membranes of CHO cells transfected with Muscarinic acetylcholine receptor M4; format: cell membranes
T4 sequence (P08173 whole entry): T2 sequence (whole entry)

[10] = molecular target: T5, Muscarinic acetylcholine receptor M1 (Rattus norvegicus, UniProt P08482); assay: Inhibition of binding of [3H]quinuclidinyl benzilate to Muscarinic acetylcholine receptor M1 in rat cerebral cortical membranes; format: cell membranes, Membrane
T5 sequence (P08482 whole entry): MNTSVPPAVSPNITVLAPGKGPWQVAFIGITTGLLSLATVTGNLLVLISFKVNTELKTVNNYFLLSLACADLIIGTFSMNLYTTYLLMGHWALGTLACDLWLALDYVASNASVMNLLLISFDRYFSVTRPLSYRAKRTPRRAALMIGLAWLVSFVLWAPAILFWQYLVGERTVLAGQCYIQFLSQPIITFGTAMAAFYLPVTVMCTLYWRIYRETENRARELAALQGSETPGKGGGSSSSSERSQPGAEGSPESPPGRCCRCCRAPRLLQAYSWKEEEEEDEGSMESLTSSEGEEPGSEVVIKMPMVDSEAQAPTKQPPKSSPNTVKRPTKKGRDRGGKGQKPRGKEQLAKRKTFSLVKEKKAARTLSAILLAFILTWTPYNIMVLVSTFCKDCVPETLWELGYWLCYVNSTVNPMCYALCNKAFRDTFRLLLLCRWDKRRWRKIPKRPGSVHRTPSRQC
Method in brief: (§3)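 Rat cerebral cortex membranes were homogenised in 50 mM Tris-HCl pH 7.4 and diluted in HEPES binding buffer. They were incubated with 0.2 nM [3H]quinuclidinyl benzilate in 20 mM HEPES pH 7.4 with 10 mM MgCl2 and 100 mM NaCl for 30 min at 37 °C, in triplicate. Nonspecific binding used 1 µM atropine. Filtration was followed by scintillation counting.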

[11] = molecular target: T6, Muscarinic acetylcholine receptor M1 (Rattus norvegicus) (UniProt P08482); details: Membrane; 30 uM
T6 sequence (whole entry): T5 sequence (P08482 whole entry)

[12] = molecular target: T5, Muscarinic acetylcholine receptor M1; assay: The compound was evaluated for inhibition of binding of [3H]quinuclidinyl benzilate to Muscarinic acetylcholine receptor M1 in Rat Cerebral Cortical Membranes
Method in brief: as §3

[13] = molecular target: T5, Muscarinic acetylcholine receptor M1; assay: Inhibition of binding of [3H]oxotremorine M to Muscarinic acetylcholine receptor M1 in rat cerebral cortical membranes; format: cell membranes, Membrane
Method in brief: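 Agonist radioligand assay: rat cortical membranes with 2 nM [3H]oxotremorine M in 25 mM sodium phosphate pH 7.4 with 5 mM MgCl2, 2 h at 25 °C, in triplicate. Nonspecific binding used 5 µM atropine. Filtration followed by scintillation counting.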

[14] = molecular target: T7, Muscarinic acetylcholine receptor M1 (Homo sapiens) (UniProt P11229); assay: (§4) Percentage inhibition of binding of [3H]quinuclidinyl benzilate to muscarinic receptors in membranes of CHO cells transfected with Muscarinic acetylcholine receptor M1; format: cell membranes; details: concentration not given here
T7 sequence (whole entry): T5 sequence (P08482 whole entry) with V5A, S254T, S309P, K320R, G337A, V413I
Method in brief: (§5)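 Membranes from CHO cells expressing human M1–M4 receptors in 25 mM sodium phosphate pH 7.4 with 5 mM MgCl2, 30 min at 37 °C, triplicate. [3H]quinuclidinyl benzilate was 0.2 nM for M1 and M3 and 0.1 nM for M2 and M4. Nonspecific binding used 10 µM atropine for M1 and 1 µM for the others.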

[15] = molecular target: T8, Muscarinic acetylcholine receptor M2 (Homo sapiens, UniProt P08172); assay: (§6) Inhibition of binding of [3H]quinuclidinyl benzilate to muscarinic receptors in membranes of CHO cells transfected with Muscarinic acetylcholine receptor M2; format: cell membranes
T8 sequence (P08172 whole entry): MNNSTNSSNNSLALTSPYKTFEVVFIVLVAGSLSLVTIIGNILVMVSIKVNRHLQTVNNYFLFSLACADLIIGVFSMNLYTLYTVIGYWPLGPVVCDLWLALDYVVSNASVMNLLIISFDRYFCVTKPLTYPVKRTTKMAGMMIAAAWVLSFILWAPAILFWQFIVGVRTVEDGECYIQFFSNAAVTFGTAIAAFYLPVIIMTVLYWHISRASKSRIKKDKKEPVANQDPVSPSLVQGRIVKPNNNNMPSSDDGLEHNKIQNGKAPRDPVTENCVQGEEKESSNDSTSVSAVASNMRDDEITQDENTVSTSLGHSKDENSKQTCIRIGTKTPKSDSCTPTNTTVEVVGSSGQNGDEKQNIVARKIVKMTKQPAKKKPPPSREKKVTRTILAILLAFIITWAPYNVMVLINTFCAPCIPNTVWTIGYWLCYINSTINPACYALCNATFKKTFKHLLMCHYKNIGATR

[16] = molecular target: T1, Muscarinic acetylcholine receptor M3; assay: Inhibition of binding of [3H]quinuclidinyl benzilate to muscarinic receptors in membranes of CHO cells transfected with Muscarinic acetylcholine receptor M3; format: cell membranes
Target sequence in this assay (P20309 whole entry): as the sequence (P20309 whole entry, looked up) above

[17] = molecular target: T5, Muscarinic acetylcholine receptor M1; assay: Affinity versus [3H]oxotremorine M (agonist) binding to Muscarinic acetylcholine receptor M1 in Rat Cerebral Cortical Membranes, (Kd=[…])
[18] = molecular target: Muscarinic acetylcholine receptor M2 (Homo sapiens) (UniProt P08172); assay: Inhibition of binding of [3H]quinuclidinyl benzilate to Muscarinic acetylcholine receptor M2 in membranes of transfected CHO cells
[19] = molecular target: T3, Neuronal acetylcholine receptor; alpha4/beta2; assay: Inhibition of binding of [3H]nicotine to Nicotinic acetylcholine receptor alpha4-beta2 in rat cerebral cortical membranes; format: cell membranes, Membrane
Method in brief: as §1

[20] = molecular target: T5, Muscarinic acetylcholine receptor M1; assay: Affinity versus [3H]quinuclidinyl benzilate (antagonist) binding to Muscarinic acetylcholine receptor M1 in Rat Cerebral Cortical Membranes,
Method in brief: as §3

[21] = molecular target: Muscarinic acetylcholine receptor M3 (Rattus norvegicus) (UniProt P08483); assay: Percentage inhibition of binding of [3H]quinuclidinyl benzilate to muscarinic receptors in membranes of CHO cells transfected with Muscarinic acetylcholine receptor M3; format: cell membranes; details: concentration not given here
[22] = molecular target: T6, Muscarinic acetylcholine receptor M1 (Rattus norvegicus); assay: as §4; format: cell membranes; details: concentration not given here
Method in brief: as §5

[23] = molecular target: T9, Muscarinic acetylcholine receptor M4 (Rattus norvegicus) (UniProt P08485); assay: Inhibition of binding of [3H]quinuclidinyl benzilate to Muscarinic acetylcholine receptor M4 […] at 300 uM concentration; format: cell membranes; details: Membrane
T9 sequence (whole entry): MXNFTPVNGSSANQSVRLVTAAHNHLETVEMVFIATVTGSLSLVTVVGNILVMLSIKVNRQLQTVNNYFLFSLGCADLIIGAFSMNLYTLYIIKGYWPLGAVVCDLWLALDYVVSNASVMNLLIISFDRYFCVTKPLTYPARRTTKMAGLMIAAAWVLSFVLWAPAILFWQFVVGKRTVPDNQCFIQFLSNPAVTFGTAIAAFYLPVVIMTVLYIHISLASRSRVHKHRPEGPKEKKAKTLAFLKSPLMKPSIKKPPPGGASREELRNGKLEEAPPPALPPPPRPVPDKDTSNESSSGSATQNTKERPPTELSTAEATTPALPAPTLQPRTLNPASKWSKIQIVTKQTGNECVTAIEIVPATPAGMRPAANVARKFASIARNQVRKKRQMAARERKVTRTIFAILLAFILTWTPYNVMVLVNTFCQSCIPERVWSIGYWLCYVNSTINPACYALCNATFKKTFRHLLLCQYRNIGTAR

[24] = molecular target: T10, Muscarinic acetylcholine receptor M2 (Rattus norvegicus, UniProt P10980); assay: as §6; format: cell membranes
T10 sequence (P10980 whole entry): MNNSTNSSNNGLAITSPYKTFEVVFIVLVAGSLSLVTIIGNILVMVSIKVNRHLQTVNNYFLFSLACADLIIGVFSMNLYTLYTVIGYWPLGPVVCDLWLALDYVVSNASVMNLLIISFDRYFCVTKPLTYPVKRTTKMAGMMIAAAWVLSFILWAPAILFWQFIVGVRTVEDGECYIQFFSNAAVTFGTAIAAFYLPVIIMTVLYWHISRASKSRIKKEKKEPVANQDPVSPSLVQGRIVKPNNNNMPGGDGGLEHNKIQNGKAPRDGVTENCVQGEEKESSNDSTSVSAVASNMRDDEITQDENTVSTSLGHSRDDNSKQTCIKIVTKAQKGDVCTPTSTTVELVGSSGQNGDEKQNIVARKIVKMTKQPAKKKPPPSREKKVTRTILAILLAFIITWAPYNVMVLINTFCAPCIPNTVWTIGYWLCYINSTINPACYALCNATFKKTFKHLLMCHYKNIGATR
Method in brief: as §5

[25] = molecular target: Muscarinic acetylcholine receptor M1 (Homo sapiens) (UniProt P11229); assay: Inhibition of binding of [3H]quinuclidinyl benzilate to human Muscarinic acetylcholine receptor M1 in membranes of transfected CHO cells at 300 uM concentration; details: Membrane
Target sequence in this assay (P11229 whole entry, looked up): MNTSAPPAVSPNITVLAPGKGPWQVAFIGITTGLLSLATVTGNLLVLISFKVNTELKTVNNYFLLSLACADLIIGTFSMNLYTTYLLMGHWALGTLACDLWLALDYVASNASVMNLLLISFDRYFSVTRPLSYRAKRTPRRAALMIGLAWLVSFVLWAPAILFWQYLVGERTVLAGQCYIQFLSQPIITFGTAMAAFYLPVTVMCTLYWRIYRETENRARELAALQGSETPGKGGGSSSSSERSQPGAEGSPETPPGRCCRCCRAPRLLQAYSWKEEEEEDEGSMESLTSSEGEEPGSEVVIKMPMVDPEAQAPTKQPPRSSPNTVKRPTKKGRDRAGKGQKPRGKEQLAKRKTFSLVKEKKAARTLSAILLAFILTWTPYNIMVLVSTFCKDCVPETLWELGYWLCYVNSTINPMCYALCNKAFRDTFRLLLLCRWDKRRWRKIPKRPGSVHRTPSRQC

[26] = molecular target: T9, Muscarinic acetylcholine receptor M4 (Rattus norvegicus); assay: as §2; format: cell membranes; details: concentration not given here
Method in brief: as §5

T3 sequence (P09483 whole entry): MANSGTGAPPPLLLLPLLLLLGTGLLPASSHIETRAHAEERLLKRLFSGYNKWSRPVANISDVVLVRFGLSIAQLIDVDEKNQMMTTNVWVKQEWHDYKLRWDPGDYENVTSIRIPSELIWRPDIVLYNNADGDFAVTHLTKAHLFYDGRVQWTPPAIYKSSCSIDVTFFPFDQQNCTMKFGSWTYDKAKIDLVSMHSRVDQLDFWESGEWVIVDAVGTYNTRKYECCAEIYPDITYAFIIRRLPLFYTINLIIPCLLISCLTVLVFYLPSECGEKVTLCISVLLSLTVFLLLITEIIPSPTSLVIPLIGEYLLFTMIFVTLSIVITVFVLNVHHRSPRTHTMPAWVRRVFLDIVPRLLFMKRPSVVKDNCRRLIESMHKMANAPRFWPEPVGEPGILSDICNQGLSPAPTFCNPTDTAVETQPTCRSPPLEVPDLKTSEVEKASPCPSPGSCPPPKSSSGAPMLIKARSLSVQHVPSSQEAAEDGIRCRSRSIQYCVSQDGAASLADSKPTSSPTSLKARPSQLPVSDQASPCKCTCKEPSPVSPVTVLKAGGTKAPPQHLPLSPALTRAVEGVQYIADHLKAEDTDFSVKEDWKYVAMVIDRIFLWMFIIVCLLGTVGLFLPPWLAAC
T3 sequence (P12390 whole entry): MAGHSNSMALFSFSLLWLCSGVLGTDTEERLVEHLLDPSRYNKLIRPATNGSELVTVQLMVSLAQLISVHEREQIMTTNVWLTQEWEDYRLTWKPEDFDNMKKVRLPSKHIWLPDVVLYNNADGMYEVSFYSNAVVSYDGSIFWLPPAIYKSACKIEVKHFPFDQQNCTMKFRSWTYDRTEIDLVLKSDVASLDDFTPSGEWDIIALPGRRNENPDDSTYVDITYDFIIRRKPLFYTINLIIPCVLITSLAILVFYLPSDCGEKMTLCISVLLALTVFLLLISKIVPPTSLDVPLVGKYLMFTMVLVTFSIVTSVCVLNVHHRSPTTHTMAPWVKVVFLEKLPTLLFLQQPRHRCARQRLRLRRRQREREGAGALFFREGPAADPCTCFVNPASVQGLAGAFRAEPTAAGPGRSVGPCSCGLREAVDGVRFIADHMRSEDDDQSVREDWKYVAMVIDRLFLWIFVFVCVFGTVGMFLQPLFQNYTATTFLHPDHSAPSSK
Chain of Muscarinic acetylcholine receptor M3 (Rattus norvegicus) (P08483 whole entry, looked up): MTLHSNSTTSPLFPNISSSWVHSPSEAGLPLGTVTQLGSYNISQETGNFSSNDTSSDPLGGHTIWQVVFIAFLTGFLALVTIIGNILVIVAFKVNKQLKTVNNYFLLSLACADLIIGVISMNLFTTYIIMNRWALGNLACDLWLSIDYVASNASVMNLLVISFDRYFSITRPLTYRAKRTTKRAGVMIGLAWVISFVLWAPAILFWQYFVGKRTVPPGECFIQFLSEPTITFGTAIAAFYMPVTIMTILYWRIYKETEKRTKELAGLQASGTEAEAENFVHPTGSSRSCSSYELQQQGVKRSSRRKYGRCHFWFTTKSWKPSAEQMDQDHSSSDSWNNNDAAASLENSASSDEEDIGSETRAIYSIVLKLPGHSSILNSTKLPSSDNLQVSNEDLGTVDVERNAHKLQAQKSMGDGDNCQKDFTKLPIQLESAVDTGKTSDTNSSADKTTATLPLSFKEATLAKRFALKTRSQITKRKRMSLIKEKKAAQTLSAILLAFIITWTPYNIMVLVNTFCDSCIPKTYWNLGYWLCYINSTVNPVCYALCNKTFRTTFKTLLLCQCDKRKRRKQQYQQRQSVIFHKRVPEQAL

Compound: C[C@@H]1O[C@H](C[N+](C)(C)C)C[C@H]1O [MUSCARINE]
- inhibition [1]: 28%
- Ki [2]: 1.4 µM
- IC50 [3]: 0.47 µM
- Ki [4]: 1.4 µM
- inhibition [5]: 28%
- EC50 [6]: 0.13 µM

Compound: COC(=O)C1=CCCN(C)C1 [ARECOLINE]
- Ki [7]: 0.27 µM
- Ki [8]: 0.27 µM

Compound: CC(=O)OC1CC2CCCC1N2C (centres undefined)
- Ki [9]: 8.3 µM
- Ki [10]: 280 µM
- inhibition [11]: 48%
- Ki [12]: 280 µM
- Ki [13]: 2.6 µM
- Ki [8]: 1.5 µM
- inhibition [14]: 48%
- Ki [15]: 2.7 µM
- Ki [16]: 15 µM
- Ki [4]: 8.3 µM
- Ki [17]: 2.6 µM
- Ki [18]: 2.7 µM
- Ki [19]: 1.5 µM
- Ki [20]: 280 µM

Compound: COC(=O)[C@H]1CC2NC1CC[C@@H]2O (some centres undefined)
- inhibition [1]: 0%
- inhibition [21]: 0%
- Ki [13]: 18 µM
- Ki [8]: 4 µM
- inhibition [22]: 2%
- inhibition [23]: 33%
- Ki [24]: 12 µM
- inhibition [25]: 2%
- Ki [17]: 18 µM
- Ki [18]: 12 µM
- Ki [19]: 4 µM
- inhibition [26]: 33%
